The conditions of data set [1]: cited from earlier work.
The next data set deals with LRP-1. Conditions: read-out: Affinity for LRP-1; in other cell types; cited from earlier work.
The conditions of data set [2]: after in situ perfusion; cited from earlier work.
The subject of data set [3] is bovine brain capillary endothelial cell monolayers. Conditions: cited from earlier work.
A short description of data set [4]: Immunohistochemical detection of Angiopep-2 in brain with anti-Angiopep-2 pAb. Conditions: mice, 20 mg/kg tail vein, 60 min uptake, cold saline perfusion.
For a further data set, the system named is endothelial cells. Description: Endothelial cells exposed to Angiopep-2. Type of data set: cell-based. Conditions: data not shown.
For data set [5] the following is noted: in situ brain perfusion; cited from earlier work.
For the next data set, the system named is RBE4 cells. Description: [125I]-Angiopep-2 uptake assay in brain endothelial cells. As to conditions: [125I]-Angiopep-2 100 nM; poly-L-lysine 350 μg/ml, protamine 40 μg/ml. Type of data set: cell-based, rat. In short, it runs like this: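 RBE4 brain endothelial cells were grown on collagen I in α-MEM/Ham's F-12 (1:1) with 10% heat-inactivated FCS, G418 and bFGF, seeded at 5 × 10⁴ cells/well and fed 3 days. Subconfluent cells in Ringer/HEPES pH 7.4 took up the tracer for 2 min at 37°C with a polycation, ± unlabelled peptide. Cells were lysed in 0.3 M NaOH and gamma counted, with unlabelled-cell background subtracted, in quadruplicate.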

Data set [6] concerns the target LRP-1 (Homo sapiens) (UniProt Q07954). As to conditions: cited from earlier work.
The target is the same in data set [7]. As to conditions: cited from earlier work. This is another data set of the same source.

Read-outs that look alike come from different tables or passages of the source.

Chain of LRP-1 (Homo sapiens) (Q07954 20-4544): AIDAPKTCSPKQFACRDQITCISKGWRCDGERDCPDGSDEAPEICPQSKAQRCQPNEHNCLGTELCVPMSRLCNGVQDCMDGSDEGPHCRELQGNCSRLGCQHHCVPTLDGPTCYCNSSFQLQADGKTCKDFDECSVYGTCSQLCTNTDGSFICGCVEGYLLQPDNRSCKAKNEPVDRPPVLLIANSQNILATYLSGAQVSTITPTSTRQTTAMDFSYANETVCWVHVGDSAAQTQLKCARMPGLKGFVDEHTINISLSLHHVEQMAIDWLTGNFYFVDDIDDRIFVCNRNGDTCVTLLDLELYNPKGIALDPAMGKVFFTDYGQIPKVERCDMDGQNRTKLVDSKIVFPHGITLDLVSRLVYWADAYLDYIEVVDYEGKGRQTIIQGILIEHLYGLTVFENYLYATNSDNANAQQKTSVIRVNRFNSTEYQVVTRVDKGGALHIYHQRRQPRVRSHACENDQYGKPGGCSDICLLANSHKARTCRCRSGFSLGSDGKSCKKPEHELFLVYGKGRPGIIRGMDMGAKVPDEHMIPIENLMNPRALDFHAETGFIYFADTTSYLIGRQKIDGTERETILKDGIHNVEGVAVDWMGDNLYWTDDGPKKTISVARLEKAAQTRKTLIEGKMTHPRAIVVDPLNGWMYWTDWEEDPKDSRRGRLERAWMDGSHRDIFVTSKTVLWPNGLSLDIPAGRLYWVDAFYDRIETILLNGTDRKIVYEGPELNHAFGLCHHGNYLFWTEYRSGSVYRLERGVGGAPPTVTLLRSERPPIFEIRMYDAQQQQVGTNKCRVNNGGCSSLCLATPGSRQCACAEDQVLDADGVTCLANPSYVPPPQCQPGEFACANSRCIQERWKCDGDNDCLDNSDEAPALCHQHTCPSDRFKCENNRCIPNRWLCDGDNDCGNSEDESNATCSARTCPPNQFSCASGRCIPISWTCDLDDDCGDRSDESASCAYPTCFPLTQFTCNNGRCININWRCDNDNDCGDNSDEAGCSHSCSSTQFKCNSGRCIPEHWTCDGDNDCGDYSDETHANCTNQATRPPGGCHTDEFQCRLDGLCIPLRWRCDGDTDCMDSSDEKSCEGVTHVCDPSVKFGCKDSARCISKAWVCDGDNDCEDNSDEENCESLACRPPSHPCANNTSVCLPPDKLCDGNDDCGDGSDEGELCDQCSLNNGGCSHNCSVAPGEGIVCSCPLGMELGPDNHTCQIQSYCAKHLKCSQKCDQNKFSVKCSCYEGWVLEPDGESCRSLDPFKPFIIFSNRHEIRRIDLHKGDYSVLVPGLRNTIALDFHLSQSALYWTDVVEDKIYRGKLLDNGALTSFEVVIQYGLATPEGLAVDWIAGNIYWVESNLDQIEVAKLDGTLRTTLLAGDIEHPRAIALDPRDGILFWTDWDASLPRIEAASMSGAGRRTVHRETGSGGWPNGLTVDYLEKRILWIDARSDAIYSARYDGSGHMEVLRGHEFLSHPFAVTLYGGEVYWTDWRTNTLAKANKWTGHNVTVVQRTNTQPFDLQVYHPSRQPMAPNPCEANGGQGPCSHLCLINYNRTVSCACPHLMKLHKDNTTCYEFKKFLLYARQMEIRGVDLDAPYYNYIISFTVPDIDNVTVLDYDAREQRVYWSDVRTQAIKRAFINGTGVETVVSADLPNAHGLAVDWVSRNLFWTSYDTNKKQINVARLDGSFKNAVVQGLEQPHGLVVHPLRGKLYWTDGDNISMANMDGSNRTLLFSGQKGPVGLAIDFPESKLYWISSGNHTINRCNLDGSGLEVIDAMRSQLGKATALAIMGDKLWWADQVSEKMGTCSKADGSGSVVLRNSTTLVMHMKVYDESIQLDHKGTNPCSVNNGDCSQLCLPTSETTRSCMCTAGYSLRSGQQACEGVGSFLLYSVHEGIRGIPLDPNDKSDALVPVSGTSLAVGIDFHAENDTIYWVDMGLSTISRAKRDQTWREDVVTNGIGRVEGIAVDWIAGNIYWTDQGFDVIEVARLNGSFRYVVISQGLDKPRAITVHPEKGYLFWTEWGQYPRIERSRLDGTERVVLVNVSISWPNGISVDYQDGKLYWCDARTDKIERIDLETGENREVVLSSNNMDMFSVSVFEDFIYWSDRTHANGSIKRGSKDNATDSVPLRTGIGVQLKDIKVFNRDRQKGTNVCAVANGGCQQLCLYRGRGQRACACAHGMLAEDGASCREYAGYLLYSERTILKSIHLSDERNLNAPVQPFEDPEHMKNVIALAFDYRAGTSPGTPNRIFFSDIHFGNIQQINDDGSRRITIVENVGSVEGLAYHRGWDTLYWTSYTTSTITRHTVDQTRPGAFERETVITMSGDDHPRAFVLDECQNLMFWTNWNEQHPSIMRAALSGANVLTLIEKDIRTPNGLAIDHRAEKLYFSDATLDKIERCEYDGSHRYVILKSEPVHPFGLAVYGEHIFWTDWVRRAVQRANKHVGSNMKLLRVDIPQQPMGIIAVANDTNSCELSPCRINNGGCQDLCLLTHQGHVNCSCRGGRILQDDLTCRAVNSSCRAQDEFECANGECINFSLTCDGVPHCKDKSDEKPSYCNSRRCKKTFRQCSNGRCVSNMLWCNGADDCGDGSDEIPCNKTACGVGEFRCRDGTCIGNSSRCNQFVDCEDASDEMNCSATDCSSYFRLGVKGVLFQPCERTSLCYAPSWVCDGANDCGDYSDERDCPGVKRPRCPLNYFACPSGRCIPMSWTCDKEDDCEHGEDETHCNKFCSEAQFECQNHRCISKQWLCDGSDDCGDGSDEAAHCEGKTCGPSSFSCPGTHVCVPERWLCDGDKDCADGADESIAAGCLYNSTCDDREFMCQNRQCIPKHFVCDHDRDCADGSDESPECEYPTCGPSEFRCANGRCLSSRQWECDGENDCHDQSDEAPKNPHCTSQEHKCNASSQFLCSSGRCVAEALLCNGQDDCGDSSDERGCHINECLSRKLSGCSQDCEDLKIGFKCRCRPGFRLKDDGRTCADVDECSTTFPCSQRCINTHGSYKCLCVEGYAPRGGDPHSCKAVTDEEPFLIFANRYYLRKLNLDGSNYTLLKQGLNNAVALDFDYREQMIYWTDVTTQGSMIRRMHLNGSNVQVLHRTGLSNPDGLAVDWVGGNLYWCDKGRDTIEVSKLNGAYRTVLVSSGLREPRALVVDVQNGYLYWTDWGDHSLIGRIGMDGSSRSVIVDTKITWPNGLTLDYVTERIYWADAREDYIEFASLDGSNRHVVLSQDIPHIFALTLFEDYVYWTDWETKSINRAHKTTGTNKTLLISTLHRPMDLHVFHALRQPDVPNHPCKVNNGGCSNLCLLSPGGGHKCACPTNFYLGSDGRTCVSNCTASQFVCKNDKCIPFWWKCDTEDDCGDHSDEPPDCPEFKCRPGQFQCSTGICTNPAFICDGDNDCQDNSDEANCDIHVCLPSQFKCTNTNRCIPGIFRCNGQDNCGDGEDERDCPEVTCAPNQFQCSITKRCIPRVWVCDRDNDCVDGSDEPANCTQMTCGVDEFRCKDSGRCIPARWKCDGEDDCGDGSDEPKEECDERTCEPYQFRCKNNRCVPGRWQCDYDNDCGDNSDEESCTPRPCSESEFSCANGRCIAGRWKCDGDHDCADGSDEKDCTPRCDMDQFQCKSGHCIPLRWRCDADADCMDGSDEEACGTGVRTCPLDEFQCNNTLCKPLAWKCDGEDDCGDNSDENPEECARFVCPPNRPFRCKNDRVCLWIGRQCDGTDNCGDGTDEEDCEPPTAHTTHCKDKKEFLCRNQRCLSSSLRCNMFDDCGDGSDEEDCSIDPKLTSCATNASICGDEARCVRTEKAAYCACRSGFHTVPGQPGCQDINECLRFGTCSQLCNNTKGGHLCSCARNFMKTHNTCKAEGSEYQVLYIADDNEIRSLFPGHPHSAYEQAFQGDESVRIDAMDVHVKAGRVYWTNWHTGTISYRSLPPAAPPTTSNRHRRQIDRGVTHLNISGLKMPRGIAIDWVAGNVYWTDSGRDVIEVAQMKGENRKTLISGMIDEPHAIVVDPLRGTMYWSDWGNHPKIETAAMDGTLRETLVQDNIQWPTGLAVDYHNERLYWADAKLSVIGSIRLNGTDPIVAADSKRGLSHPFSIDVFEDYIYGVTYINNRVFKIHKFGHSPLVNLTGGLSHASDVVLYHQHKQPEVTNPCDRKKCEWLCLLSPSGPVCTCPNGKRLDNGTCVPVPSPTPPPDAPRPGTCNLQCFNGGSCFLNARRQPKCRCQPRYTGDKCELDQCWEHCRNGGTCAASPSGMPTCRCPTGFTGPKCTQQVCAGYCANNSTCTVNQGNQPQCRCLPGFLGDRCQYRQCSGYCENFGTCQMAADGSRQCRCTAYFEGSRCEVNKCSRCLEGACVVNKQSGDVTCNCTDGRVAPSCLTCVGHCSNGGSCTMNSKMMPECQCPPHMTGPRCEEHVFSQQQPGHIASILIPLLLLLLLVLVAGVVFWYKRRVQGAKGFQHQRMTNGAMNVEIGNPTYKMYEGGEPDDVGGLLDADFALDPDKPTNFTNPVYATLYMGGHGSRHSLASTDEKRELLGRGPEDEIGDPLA
Chain of receptor-associated protein (RAP) (P30533 35-357): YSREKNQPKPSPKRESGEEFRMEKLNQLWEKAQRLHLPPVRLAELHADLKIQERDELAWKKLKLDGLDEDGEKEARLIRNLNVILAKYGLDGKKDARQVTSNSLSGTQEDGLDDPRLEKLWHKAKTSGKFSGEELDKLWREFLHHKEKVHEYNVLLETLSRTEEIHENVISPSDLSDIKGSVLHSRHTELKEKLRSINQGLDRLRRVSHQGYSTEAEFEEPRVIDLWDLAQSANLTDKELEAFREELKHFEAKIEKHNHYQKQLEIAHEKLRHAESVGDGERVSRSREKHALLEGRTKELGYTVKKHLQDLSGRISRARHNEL

Turning to Cy5.5, in data set [1], the “Passage of free dye across the BBB” value is “does not cross the BBB”.

As to “RAP: receptor-associated protein, an LRP ligand”, the Kd at LRP-1 is roughly 2 nM.

On to TFFYGGSRGKRNNFKTEEY [Angiopep-2], for which the “Apparent distribution volume in brain parenchyma vs transferrin” value in data set [2] was “greater apparent distribution volume in brain parenchyma than transferrin”. Moreover, in [3], the “In vitro BBB transcytosis” value is on record as “high BBB transcytosis in vitro”. Moreover, the “Immunohistochemical detection in brain after IV bolus injection” value in data set [4] is “present in the brain parenchyma”. In addition, the “Effect of exposure to Angiopep-2 on endothelial cells” value in the data set on endothelial cells is reported as “unaffected”. In [5], the “Permeability of the BBB to inulin in the presence of Angiopep-2” value is on record as “unaffected”.

Turning to TFFYGGSRGRRNNFRTEEY [Angiopep-7], the “In vitro BBB transcytosis” value in data set [3] is given as “did not exhibit in vitro transcytosis”.

For poly-L-glutamine, the “Inhibition of [125I]-Angiopep-2 uptake into RBE4 cells” value (“Inhibition” below) in the data set with RBE4 cells is reported as “unaffected”.

Take poly-L-lysine: the “Inhibition” value in the data set with RBE4 cells turned out to be 69%.

protamine: the “Inhibition” value in the data set with RBE4 cells amounted to 79%.

As to “receptor-associated protein (RAP) (from UniProt P30533)”, in the data set with LRP-1 (Homo sapiens) [6], the Kd is 2 nM.

For the substance α2-macroglobulin (from UniProt P01023), the Kd with LRP-1 (Homo sapiens) [7] was 2 nM.

Take α2-macroglobulin: LRP-1 ligand: on LRP-1, the Kd is roughly 2 nM.

The values above are taken from article PMC3822732 (Journal of Cellular and Molecular Medicine, 2009).
